Active and inactive are the calls of the source. The rule behind the calls is not given here.
Experiments:
[1] = target: T1, Phospholipase A and acyltransferase 2 (Homo sapiens, UniProt Q9NWW9); test: Inhibition of full-length C-terminal FLAG-tagged human PLAAT2 expressed in HEK293T cell lysate preincubated for 30 mins followed by MB064 addition and measured after 20 mins by SDS-PAGE based ABPP analysis; assay type: cell-free, HEK-293T
T1 sequence (Q9NWW9 whole entry): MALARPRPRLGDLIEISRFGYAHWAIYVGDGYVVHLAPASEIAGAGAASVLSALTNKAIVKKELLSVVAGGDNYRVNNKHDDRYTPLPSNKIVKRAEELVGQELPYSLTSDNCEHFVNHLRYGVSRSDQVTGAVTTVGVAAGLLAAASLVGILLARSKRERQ
Outline: (§1)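 Dose–response competitive ABPP on cytosol only, from HEK293T overexpressing FLAG-tagged PLAAT. Inhibitor 30 min rt, then MB064 20 min rt. PLAAT2 0.25 μg/μL with 250 nM probe; PLAAT3 0.5 μg/μL with 250 nM; PLAAT4 and PLAAT5 1 μg/μL with 500 nM. Fluorescence normalized to Coomassie. IC50 from curves, reported as pIC50 ± SEM, n = 3.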

[2] = target: T2, Phospholipase A and acyltransferase 3 (Homo sapiens, UniProt P53816); test: Inhibition of full-length C-terminal FLAG-tagged human PLAAT3 expressed in HEK293T cell lysate preincubated for 30 mins followed by MB064 addition and measured after 20 mins by SDS-PAGE based ABPP analysis; assay type: cell-free, HEK-293T; outline: as §1
T2 sequence (P53816 whole entry): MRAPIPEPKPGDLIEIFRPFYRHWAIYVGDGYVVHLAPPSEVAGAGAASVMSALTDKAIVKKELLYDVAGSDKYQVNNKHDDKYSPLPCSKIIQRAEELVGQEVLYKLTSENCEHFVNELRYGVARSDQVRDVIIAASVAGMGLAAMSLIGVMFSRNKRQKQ

[3] = target: T3, Phospholipase A and acyltransferase 4 (Homo sapiens, UniProt Q9UL19); test: Inhibition of full-length C-terminal FLAG-tagged human PLAAT4 expressed in HEK293T cell lysate preincubated for 30 mins followed by MB064 addition and measured after 20 mins by SDS-PAGE based ABPP analysis; assay type: cell-free, HEK-293T; outline: as §1
T3 sequence (Q9UL19 whole entry): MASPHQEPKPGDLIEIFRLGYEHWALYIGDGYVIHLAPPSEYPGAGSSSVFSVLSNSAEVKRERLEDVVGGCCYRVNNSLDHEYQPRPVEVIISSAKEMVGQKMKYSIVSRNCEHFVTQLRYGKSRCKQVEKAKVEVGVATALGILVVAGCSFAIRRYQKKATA

[4] = target: T4, Phospholipase A and acyltransferase 5 (Homo sapiens, UniProt Q96KN8); test: Inhibition of full-length C-terminal FLAG-tagged human PLAAT5 expressed in HEK293T cell lysate preincubated for 30 mins followed by MB064 addition and measured after 20 mins by SDS-PAGE based ABPP analysis; assay type: cell-free, HEK-293T; outline: as §1
T4 sequence (Q96KN8 whole entry): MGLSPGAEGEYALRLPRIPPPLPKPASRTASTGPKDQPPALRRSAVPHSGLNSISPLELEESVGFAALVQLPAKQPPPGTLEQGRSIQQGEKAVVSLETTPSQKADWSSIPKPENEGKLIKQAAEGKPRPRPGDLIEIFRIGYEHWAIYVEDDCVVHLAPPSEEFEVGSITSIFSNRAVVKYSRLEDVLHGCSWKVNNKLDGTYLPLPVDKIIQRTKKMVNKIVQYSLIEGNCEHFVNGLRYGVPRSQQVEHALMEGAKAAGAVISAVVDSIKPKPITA

[5] = target: T5, Phospholipase A and acyltransferase 2 (Homo sapiens) (UniProt Q9NWW9); test: Inhibition of full-length C-terminal FLAG-tagged human PLAAT2 expressed in HEK293T cell lysate at 10 uM preincubated for 30 mins followed by MB064 addition and measured after 20 mins by SDS-PAGE based ABPP analysis; assay type: cell-free; conditions: HEK-293T
T5 sequence (whole entry): T1 sequence (Q9NWW9 whole entry)
Outline: (§2)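 Cytosol from HEK293T cells transiently transfected (PEI) with C-terminal FLAG-tagged human PLAAT, harvested 48–72 h. Inhibitor 10 μM, 30 min rt, then MB064 probe 20 min rt. Protein/MB064: PLAAT2 0.25 μg/μL, 250 nM; PLAAT3 0.5 μg/μL, 250 nM; PLAAT4 1 μg/μL, 500 nM; PLAAT5 1 μg/μL, 500 nM. Read-out: in-gel fluorescence after SDS-PAGE, normalized to Coomassie. Triplicate.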

[6] = target: Phospholipase A and acyltransferase 3 (Homo sapiens) (UniProt P53816); test: Inhibition of full-length C-terminal FLAG-tagged human PLAAT3 expressed in HEK293T cell lysate at 10 uM preincubated for 30 mins followed by MB064 addition and measured after 20 mins by SDS-PAGE based ABPP analysis; assay type: cell-free; conditions: HEK-293T; outline: as §2
[7] = target: Phospholipase A and acyltransferase 4 (Homo sapiens) (UniProt Q9UL19); test: Inhibition of full-length C-terminal FLAG-tagged human PLAAT4 expressed in HEK293T cell lysate at 10 uM preincubated for 30 mins followed by MB064 addition and measured after 20 mins by SDS-PAGE based ABPP analysis; assay type: cell-free; conditions: HEK-293T; outline: as §2
[8] = target: T6, Phospholipase A and acyltransferase 5 (Homo sapiens) (UniProt Q96KN8); test: Inhibition of full-length C-terminal FLAG-tagged human PLAAT5 expressed in HEK293T cell lysate at 10 uM preincubated for 30 mins followed by MB064 addition and measured after 20 mins by SDS-PAGE based ABPP analysis; assay type: cell-free; conditions: HEK-293T; outline: as §2
T6 sequence (whole entry): T4 sequence (Q96KN8 whole entry)

Homo sapiens [9] = species on record: Homo sapiens; test: Selectivity index, difference between pIC50 for full-length C-terminal FLAG-tagged human PLAAT5 expressed in HEK293T cell lysate to pIC50 for full-length C-terminal FLAG-tagged human PLAAT2 expressed in HEK293T cell lysate
Outline: (§3)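 Cytosol of HEK293T cells transiently transfected (PEI) with C-terminal FLAG-tagged human PLAAT, harvested at 48 or 72 h. Dose-response: pretreated with inhibitor or DMSO for 30 min at rt, then labelled with MB064 for 20 min at rt. Protein and MB064: PLAAT2 0.25 μg/μL, 250 nM; PLAAT3 0.5 μg/μL, 250 nM; PLAAT4 1 μg/μL, 500 nM; PLAAT5 1 μg/μL, 500 nM. Read by SDS-PAGE in-gel fluorescence normalized to Coomassie. Triplicate pIC50s; index is the pIC50 difference.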

Homo sapiens [10] = species on record: Homo sapiens; test: Selectivity index, difference between pIC50 for full-length C-terminal FLAG-tagged human PLAAT5 expressed in HEK293T cell lysate to pIC50 for full-length C-terminal FLAG-tagged human PLAAT3 expressed in HEK293T cell lysate; outline: as §3
Homo sapiens [11] = species on record: Homo sapiens; test: Selectivity index, difference between pIC50 for full-length C-terminal FLAG-tagged human PLAAT5 expressed in HEK293T cell lysate to pIC50 for full-length C-terminal FLAG-tagged human PLAAT4 expressed in HEK293T cell lysate; outline: as §3

SMILES | IC50 [1] [µM] | IC50 [2] [µM] | IC50 [3] [µM] | IC50 [4] [µM] | inhibition [5] | inhibition [6] | inhibition [7] | inhibition [8] | Selectivity Index (Homo sapiens [9]) | Selectivity Index (Homo sapiens [10]) | Selectivity Index (Homo sapiens [11])
O=C(NCCc1ccccc1)C(O)CCc1ccc(Cl)cc1 (stereo not given) | > 10 | > 10 | > 10 | > 10 | inactive | inactive | inactive | inactive |  |  | 
O=C(CCc1ccc(Oc2ccccc2)cc1)C(=O)NCCc1ccccc1 | 3.98 | 3.98 | 1.26 | 0.126 |  |  |  |  | 10 to 30 | 10 to 30 | 10 to 30

Source: ChEMBL document CHEMBL4622983, “Structure-Activity Relationship Studies of α-Ketoamides as Inhibitors of the Phospholipase A and Acyltransferase Enzyme Family” (J Med Chem, 2020)
